In ChEMBL document CHEMBL1133577, “Design and synthesis of piperazine-based matrix metalloproteinase inhibitors” (J Med Chem, 2000):

Key:
[1] = target: Matrix metalloproteinase-9 (Homo sapiens, UniProt P14780); experiment: In vitro inhibitory activity against matrix metalloprotease-9 (MMP-9)
Interstitial collagenase = target: T1, Interstitial collagenase (Homo sapiens, UniProt P03956); experiment: In vitro inhibitory activity against matrix metalloprotease-1 (MMP-1)
T1 sequence (P03956 whole entry): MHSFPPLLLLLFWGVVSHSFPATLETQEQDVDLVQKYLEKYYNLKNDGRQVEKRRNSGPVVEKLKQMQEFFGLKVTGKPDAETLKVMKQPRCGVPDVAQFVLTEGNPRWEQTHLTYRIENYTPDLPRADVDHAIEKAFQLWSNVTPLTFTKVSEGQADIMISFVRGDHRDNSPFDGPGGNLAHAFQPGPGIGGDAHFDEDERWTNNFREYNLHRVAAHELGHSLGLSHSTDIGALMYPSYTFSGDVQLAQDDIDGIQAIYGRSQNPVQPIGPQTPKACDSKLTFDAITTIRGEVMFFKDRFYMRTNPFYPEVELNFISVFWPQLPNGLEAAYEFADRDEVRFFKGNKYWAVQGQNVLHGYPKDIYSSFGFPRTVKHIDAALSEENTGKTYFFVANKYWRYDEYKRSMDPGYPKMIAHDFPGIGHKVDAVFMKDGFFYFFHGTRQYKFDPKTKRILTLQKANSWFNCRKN

Stromelysin-1 = Stromelysin-1 (Homo sapiens, UniProt P08254); experiment: In vitro inhibitory activity against matrix metalloprotease-3 (MMP-3)
Matrilysin = target: T2, Matrilysin (Homo sapiens, UniProt P09237); experiment: In vitro inhibitory activity against matrix metalloprotease-7 (MMP-7)
T2 sequence (P09237 whole entry): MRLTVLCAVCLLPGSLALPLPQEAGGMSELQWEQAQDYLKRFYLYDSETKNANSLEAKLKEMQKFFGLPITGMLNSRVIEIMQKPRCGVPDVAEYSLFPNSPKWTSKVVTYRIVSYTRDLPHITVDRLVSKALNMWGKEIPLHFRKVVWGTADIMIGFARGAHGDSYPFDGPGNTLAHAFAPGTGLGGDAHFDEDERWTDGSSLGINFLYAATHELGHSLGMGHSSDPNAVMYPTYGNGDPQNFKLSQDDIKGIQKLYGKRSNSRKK
How it was run: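 MMP-7 supplied as active enzyme. It was incubated with 8 µM […] in 50 mM Tris-HCl pH 7.5, 10 mM CaCl2, 0.15 M NaCl, 0.05% Brij for 20-30 min at 37 °C with varying inhibitor. The reaction was quenched with 50 mM EDTA and fluorescence read at ex 328/em 393 nm. Activity is expressed as % of uninhibited control, triplicates; IC50 from 4-parameter logistic fit.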

Collagenase 3 = Collagenase 3 (Homo sapiens, UniProt P45452); experiment: In vitro inhibitory activity against matrix metalloprotease-13 (MMP-13)

Matrix metalloproteinase-9, sequence (P14780 whole entry): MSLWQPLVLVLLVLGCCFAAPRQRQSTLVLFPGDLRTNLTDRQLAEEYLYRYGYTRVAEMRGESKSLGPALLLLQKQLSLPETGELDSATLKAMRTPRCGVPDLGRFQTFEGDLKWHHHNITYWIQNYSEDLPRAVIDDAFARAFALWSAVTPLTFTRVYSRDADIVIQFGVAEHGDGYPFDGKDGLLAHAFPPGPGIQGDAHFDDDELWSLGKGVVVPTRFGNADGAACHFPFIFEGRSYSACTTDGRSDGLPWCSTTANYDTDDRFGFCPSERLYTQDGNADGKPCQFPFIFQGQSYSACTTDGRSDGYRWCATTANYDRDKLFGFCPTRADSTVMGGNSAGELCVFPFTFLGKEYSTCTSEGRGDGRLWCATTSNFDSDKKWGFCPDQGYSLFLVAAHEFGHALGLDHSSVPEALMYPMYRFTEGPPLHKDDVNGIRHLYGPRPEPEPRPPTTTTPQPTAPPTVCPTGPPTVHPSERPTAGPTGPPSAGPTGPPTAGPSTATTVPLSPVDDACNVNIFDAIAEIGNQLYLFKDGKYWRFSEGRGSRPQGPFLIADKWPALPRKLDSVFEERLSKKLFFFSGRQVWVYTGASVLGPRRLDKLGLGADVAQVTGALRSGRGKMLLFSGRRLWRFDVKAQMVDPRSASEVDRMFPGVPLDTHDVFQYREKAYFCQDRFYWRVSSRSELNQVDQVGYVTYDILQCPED
Stromelysin-1, sequence (P08254 whole entry): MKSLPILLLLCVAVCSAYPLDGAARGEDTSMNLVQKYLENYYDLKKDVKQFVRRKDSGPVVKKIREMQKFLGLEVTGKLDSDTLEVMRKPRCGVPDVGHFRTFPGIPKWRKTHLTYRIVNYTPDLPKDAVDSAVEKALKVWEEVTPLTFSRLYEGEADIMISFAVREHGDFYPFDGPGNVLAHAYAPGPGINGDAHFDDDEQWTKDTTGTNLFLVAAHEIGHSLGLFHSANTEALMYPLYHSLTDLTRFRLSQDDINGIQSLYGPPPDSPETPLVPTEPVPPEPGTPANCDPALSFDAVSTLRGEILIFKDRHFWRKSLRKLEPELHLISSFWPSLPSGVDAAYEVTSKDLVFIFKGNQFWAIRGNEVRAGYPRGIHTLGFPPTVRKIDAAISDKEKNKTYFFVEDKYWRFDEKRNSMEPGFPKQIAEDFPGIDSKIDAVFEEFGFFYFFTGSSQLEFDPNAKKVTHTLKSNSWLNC

Compound | IC50 [1] | IC50 (Interstitial collagenase) | IC50 (Stromelysin-1) | IC50 (Matrilysin) | IC50 (Collagenase 3)
COc1ccc(S(=O)(=O)N2CCN(C(=O)[C@@H](O)C(C)C)CC2C(=O)NO)cc1 (stereo partly specified) | 4.4 nM | 227 nM | 60 nM | 1690 nM | 1 nM
CCCCCCN(C)C(=O)N1CCN(S(=O)(=O)c2ccc(OC)cc2)C(C(=O)NO)C1 (stereo unspecified) | 6 nM | 71 nM | 4.3 nM | 3240 nM | 1.9 nM
COc1ccc(S(=O)(=O)N2CCN(S(=O)(=O)c3c(C)noc3C)CC2C(=O)NO)cc1 (stereo unspecified) | 2.4 nM | 54 nM | 3.2 nM | 1020 nM | 1.3 nM
CCCCCC(=O)N1CCN(S(=O)(=O)c2ccc(OC)cc2)C(C(=O)NO)C1 (stereo unspecified) | – | 115 nM | 39 nM | 787 nM | –
COc1ccc(S(=O)(=O)N2CCN(C(=O)c3ccco3)CC2C(=O)NO)cc1 (stereo unspecified) | 1.6 nM | 25 nM | 7.5 nM | 642 nM | 2.5 nM
COc1ccc(S(=O)(=O)N2CCN(S(C)(=O)=O)CC2C(=O)NO)cc1 (stereo unspecified) | 0.6 nM | 8 nM | 3.5 nM | 483 nM | 1 nM
COc1ccc(S(=O)(=O)N2CCN(Cc3ccccc3)CC2C(=O)NO)cc1 (stereo unspecified) | 7.6 nM | 324 nM | 75 nM | 14000 nM | 8 nM
CCCCCCNC(=O)N1CCN(S(=O)(=O)c2ccc(OC)cc2)C(C(=O)NO)C1 (stereo unspecified) | 2.6 nM | 30 nM | 28 nM | 497 nM | 1.4 nM
CCCCCCN1CCN(S(=O)(=O)c2ccc(OC)cc2)C(C(=O)NO)C1 (stereo unspecified) | 17 nM | 996 nM | 71 nM | 15700 nM | 4.2 nM
CCCCCCN(C)C(=O)N1CCN(S(=O)(=O)c2ccc(Br)cc2)C(C(=O)NO)C1 (stereo unspecified) | 13 nM | 87 nM | 175 nM | 1200 nM | 4.5 nM
COc1ccc(S(=O)(=O)N2CCN(S(=O)(=O)c3ccc(OC)cc3)C(C(=O)NO)C2)cc1 (stereo unspecified) | 1.2 nM | 60 nM | 13 nM | 1890 nM | 1.3 nM
COc1ccc(S(=O)(=O)N2CCNCC2C(=O)NO)cc1 (stereo unspecified) | 6.9 nM | – | – | – | –
COc1ccc(S(=O)(=O)N2CCN(C)CC2C(=O)NO)cc1 (stereo unspecified) | 25 nM | – | 269 nM | 10000 nM | 21 nM
COc1ccc(S(=O)(=O)N2CCN(C(N)=O)CC2C(=O)NO)cc1 (stereo unspecified) | 2.3 nM | 115 nM | 20 nM | 537 nM | 3.6 nM
COc1ccc(S(=O)(=O)N2CCN(C(=O)c3cccnc3)CC2C(=O)NO)cc1 (stereo unspecified) | 32 nM | 994 nM | 184 nM | 27700 nM | 57 nM
COc1ccc(S(=O)(=O)N2CCN(C(=O)N3CCOCC3)CC2C(=O)NO)cc1 (stereo unspecified) | 8.3 nM | 228 nM | 124 nM | 4350 nM | 54 nM
COc1ccc(S(=O)(=O)N2CCN(C(=O)c3ccc(-c4ccccc4)cc3)CC2C(=O)NO)cc1 (stereo unspecified) | – | 43 nM | 23 nM | 931 nM | 0.9 nM
COCCN(CCOC)C(=O)N1CCN(S(=O)(=O)c2ccc(Br)cc2)C(C(=O)NO)C1 (stereo unspecified) | 20 nM | 49 nM | 385 nM | 1130 nM | 3.2 nM
CCCN(CC1CC1)C(=O)N1CCN(S(=O)(=O)c2ccc(OC)cc2)C(C(=O)NO)C1 (stereo unspecified) | – | – | 65 nM | 2090 nM | 1.1 nM
COc1ccc(S(=O)(=O)N2CCN(C(=O)NCCc3ccccc3)CC2C(=O)NO)cc1 (stereo unspecified) | 3.6 nM | 70 nM | 27 nM | 824 nM | –

Compound | IC50 [1] | IC50 (Interstitial collagenase) | IC50 (Stromelysin-1) | IC50 (Matrilysin) | IC50 (Collagenase 3)
COc1ccc(S(=O)(=O)N2CCN(C(=O)N(C)Cc3ccccc3)CC2C(=O)NO)cc1 (stereo unspecified) | – | 322 nM | 38 nM | – | 1.8 nM
COc1ccc(S(=O)(=O)N2CCN(S(=O)(=O)c3sc(N)nc3C)CC2C(=O)NO)cc1 (stereo unspecified) | 2.1 nM | 31 nM | 2.5 nM | 1280 nM | 2 nM
COc1ccc(S(=O)(=O)N2CCN(C(=S)NCc3ccccc3)CC2C(=O)NO)cc1 (stereo unspecified) | 6.6 nM | 68 nM | 41 nM | 401 nM | –
COc1ccc(S(=O)(=O)N2CCN(C(=O)NCc3ccccc3)CC2C(=O)NO)cc1 (stereo unspecified) | 3.8 nM | 99 nM | 17 nM | 416 nM | 2.4 nM
COc1ccc(S(=O)(=O)N2CCN(C(=O)c3cccs3)CC2C(=O)NO)cc1 (stereo unspecified) | 1.3 nM | 68 nM | 15 nM | 710 nM | 1.9 nM
COc1ccc(S(=O)(=O)N2CCN(C(=O)OCc3ccccc3)CC2C(=O)NO)cc1 (stereo unspecified) | 1.9 nM | 24 nM | – | 232 nM | 1.3 nM
COc1ccc(S(=O)(=O)N2CCN(C(C)=O)CC2C(=O)NO)cc1 (stereo unspecified) | 1.8 nM | 73 nM | 18 nM | 821 nM | 1 nM
CCOCCCOC(=O)N1CCN(S(=O)(=O)c2ccc(OC)cc2)C(C(=O)NO)C1 (stereo unspecified) | 0.6 nM | 22 nM | 5.3 nM | 483 nM | 0.7 nM
COc1ccc(S(=O)(=O)N2CCN(C(=O)OCc3cccnc3)CC2C(=O)NO)cc1 (stereo unspecified) | 1.9 nM | 18 nM | 8.9 nM | 502 nM | 1 nM
COc1ccc(S(=O)(=O)N2CCN(C(=O)COc3ccccc3)CC2C(=O)NO)cc1 (stereo unspecified) | 3 nM | 92 nM | 9.5 nM | 908 nM | –
COc1ccc(S(=O)(=O)N2CCN(C(=O)N3CCN(C)CC3)CC2C(=O)NO)cc1 (stereo unspecified) | 5 nM | 354 nM | 114 nM | 2690 nM | 4.1 nM
COc1ccc(S(=O)(=O)N2CCN(C(=O)c3snnc3C)CC2C(=O)NO)cc1 (stereo unspecified) | 17 nM | 1060 nM | 173 nM | 6090 nM | 21 nM
COc1ccc(S(=O)(=O)N2CCN(C(=O)N3CCCCCC3)CC2C(=O)NO)cc1 (stereo unspecified) | – | 158 nM | 54 nM | 2690 nM | 2.9 nM
COc1ccc(S(=O)(=O)N2CCN(C(=O)OC(C)(C)C)CC2C(=O)NO)cc1 (stereo unspecified) | 2.3 nM | 81 nM | 60 nM | 1460 nM | –
COc1ccc(S(=O)(=O)N2CCN(C(=O)C3CCCCC3)CC2C(=O)NO)cc1 (stereo unspecified) | 1.8 nM | 219 nM | 27 nM | 2170 nM | 1.5 nM
COc1ccc(S(=O)(=O)N2CCN(C(=O)Nc3cccc(OC)c3)CC2C(=O)NO)cc1 (stereo unspecified) | 4.1 nM | 80 nM | 13 nM | 1100 nM | 2.8 nM
COc1ccc(S(=O)(=O)N2CCN(C(=O)c3c(-c4ccccc4)noc3C)CC2C(=O)NO)cc1 (stereo unspecified) | 22 nM | 1320 nM | 410 nM | 22100 nM | 27 nM
COc1ccc(S(=O)(=O)N2CCN(C(=O)c3ccccc3)CC2C(=O)NO)cc1 (stereo unspecified) | – | 81 nM | 66 nM | 1520 nM | –
COc1ccc(S(=O)(=O)N2CCN(c3nc(-c4ccccc4)cs3)CC2C(=O)NO)cc1 (stereo unspecified) | 28 nM | 325 nM | 11 nM | 3290 nM | –
COc1ccc(S(=O)(=O)N2CCN(C(=O)c3ccno3)CC2C(=O)NO)cc1 (stereo unspecified) | – | 62 nM | 147 nM | – | –
